This note sets out measurements from ChEMBL document CHEMBL3808369, “Identification of Cyproheptadine as an Inhibitor of SET Domain Containing Lysine Methyltransferase 7/9 (Set7/9) That Regulates Estrogen-Dependent Transcription” (J Med Chem, 2016).

Assay [1] concerns the target T1, Histone-lysine N-methyltransferase SETD7 (Homo sapiens) (UniProt Q8WTS6).
T1 sequence (whole entry): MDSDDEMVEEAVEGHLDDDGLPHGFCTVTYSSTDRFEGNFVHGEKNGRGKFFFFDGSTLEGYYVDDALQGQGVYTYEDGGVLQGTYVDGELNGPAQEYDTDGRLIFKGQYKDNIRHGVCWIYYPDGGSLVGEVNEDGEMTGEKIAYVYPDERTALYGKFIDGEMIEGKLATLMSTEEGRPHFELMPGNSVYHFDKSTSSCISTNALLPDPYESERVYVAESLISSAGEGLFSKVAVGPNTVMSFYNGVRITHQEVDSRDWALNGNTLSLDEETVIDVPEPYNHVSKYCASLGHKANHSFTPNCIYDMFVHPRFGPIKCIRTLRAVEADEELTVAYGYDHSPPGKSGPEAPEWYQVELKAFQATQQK
Kind of assay: Inhibition of Set7/9 in human MCF7 cells assessed as suppression of beta-estradiol-induced cell viability incubated for 4 days by haemocytometer. The format is cell-based. A digest of the protocol: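 MCF7 cells (1.5 × 10^4 per well) switched to estrogen-free medium after 24 h. Drug added with or without 10 nM β-estradiol, 4 days' incubation. Cells counted by hemocytometer. Four independent assays.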

For assay [2], the target named is T2, Histone-lysine N-methyltransferase EHMT2 (Homo sapiens) (UniProt Q96KQ7).
T2 sequence (whole entry): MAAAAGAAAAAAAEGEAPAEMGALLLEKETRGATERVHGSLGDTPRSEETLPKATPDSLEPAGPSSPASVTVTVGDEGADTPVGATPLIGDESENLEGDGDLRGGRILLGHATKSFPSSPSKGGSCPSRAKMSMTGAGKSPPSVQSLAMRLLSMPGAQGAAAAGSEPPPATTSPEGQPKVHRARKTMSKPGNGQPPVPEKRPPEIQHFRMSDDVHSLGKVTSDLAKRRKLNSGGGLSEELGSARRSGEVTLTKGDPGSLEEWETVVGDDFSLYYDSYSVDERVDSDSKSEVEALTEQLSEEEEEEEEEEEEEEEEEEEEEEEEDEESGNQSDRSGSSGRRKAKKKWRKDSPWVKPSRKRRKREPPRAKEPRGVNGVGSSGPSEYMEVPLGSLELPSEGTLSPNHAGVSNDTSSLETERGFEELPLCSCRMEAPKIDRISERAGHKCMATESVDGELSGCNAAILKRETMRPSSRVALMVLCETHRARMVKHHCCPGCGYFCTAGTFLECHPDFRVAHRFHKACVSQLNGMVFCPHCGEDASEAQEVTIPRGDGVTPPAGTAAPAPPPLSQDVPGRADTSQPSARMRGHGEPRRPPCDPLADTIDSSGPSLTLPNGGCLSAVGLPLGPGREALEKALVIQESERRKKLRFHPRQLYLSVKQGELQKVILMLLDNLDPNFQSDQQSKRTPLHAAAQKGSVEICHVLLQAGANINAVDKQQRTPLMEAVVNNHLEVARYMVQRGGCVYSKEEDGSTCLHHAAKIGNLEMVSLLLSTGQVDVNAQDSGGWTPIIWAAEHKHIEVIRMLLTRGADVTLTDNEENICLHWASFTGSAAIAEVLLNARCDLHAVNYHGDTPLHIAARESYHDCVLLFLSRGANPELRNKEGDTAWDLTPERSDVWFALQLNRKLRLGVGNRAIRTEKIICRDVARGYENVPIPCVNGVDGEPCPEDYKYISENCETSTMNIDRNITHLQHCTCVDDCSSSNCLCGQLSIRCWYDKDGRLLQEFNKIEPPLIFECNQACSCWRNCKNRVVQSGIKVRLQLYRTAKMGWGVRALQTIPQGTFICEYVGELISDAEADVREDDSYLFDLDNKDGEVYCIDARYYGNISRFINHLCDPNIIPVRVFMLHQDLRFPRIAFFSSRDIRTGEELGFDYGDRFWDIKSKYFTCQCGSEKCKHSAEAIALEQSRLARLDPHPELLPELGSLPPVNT
Put plainly: Inhibition of G9a (unknown origin) by fluorogenic assay.

The test system of assay [3] is MCF7. Put plainly: Antitumor activity against Fucci introduced human MCF7 cells xenografted in Balb/c-nu/nu mouse at 20 mg/kg, ip qd administered as single dose. The format is functional, organism-based. The procedure, abridged:
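Female Balb/C-nu/nu mice, 7 weeks old, carried mammary Fucci-MCF7 xenografts (about 2 × 10^7 cells) grown to about 100 mm3. A single ip dose of 20 mg/kg in saline with 10% ethanol was given on day 1; a vehicle group ran alongside. Caliper tumor volume (a2b)/2 and body weight were recorded every 3 or 4 days to day 15. Tumor volume relative to day 1; six mice, mean ± SE.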
For orientation: Xenograft models place foreign cells or tissue in a host animal.

In assay [4] the target is T1, Histone-lysine N-methyltransferase SETD7 (Homo sapiens). Kind of assay: Inhibition of Set7/9 in human MCF7 cells assessed as suppression of beta-estradiol-induced ERE promoter activation at 14 to 43 uM preincubated for 18 hrs followed by beta-estradiol addition measured after 24 hrs by luciferase reporter gene assay. It counts as cell-based. The procedure, abridged: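 MCF7 cells held in estrogen-free medium (phenol red-free RPMI, 10% charcoal-stripped FBS) for 3 days. Cells were then transfected with a 3×ERE firefly luciferase reporter plus a TK-Renilla control. Drug added 6 h later; after 18 h, ±10 nM β-estradiol for 24 h. Firefly signal normalised to Renilla, expressed as fold over unstimulated cells. Four independent assays.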

Assay [5] concerns MCF7. Put plainly: Effect on ERalpha mRNA expression in human MCF7 cells at 4.3 to 43 uM after 48 hrs by RT-PCR analysis. It counts as functional, cell-based. A digest of the protocol:
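MCF7 cells were treated with or without compound for 48 h. Total RNA was isolated with TRIzol. ERα and GAPDH mRNA levels were measured by semiquantitative RT-PCR.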

For assay [6], the target named is T1, Histone-lysine N-methyltransferase SETD7 (Homo sapiens). Kind of assay: Inhibition of Set7/9 in human MCF7 cells assessed as ERalpha destabilization at 43 uM for 36 hrs by immunoblotting analysis in presence of proteasome inhibitor MG132. The format is cell-based. The procedure, abridged: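 MCF7 cells treated with or without 43 μM drug for 36 h, then MG132 added for 12 h. Cells lysed by sonication in RIPA buffer with protease inhibitors. ERα read by SDS-PAGE/PVDF immunoblot with chemiluminescent detection.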
(A western blot detects proteins with antibodies after separation by electrophoresis.)

In assay [7] the target is T2, Histone-lysine N-methyltransferase EHMT2 (Homo sapiens). Kind of assay: Inhibition of G9a (unknown origin) by AlphaELISA.
For assay [8], the target named is T1, Histone-lysine N-methyltransferase SETD7 (Homo sapiens). Kind of assay: Competitive inhibition of recombinant Set7/9 (unknown origin) expressed in Escherichia coli BL21 (DE3) using varying Ac-KRSK-MCA peptide as substrate in presence of SAM preincubated for 1 hr followed by substrate addition measured after 15 mins by Lineweaver-Burk plot analysis. A digest of the protocol:
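His6-tagged Set7/9 purified by Ni2+ affinity from E. coli BL21(DE3) after induction with 0.1 mM IPTG at 18 °C for 24 h. Kinetics were run in a fluorogenic HMT assay using Ac-KRSK-MCA peptide, with either SAM or peptide concentration varied. Initial velocities were analysed by Lineweaver–Burk plot, four independent assays.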

Calls of active or inactive are those of the source. The calls are words filed in the database; no cut-off is given here.

Regarding `CN1CCC(=C2c3ccccc3C=Cc3ccccc32)CC1` [CYPROHEPTADINE], the inhibition entry in assay [1] was “Dose-dependent effect”. In addition, the inhibition entry in assay [2], in assay [4], in assay [7] and in assay [8] was “Active” each time. Further, the TGI entry in assay [3] was “Active”. In addition, the outcome in assay [5] was inactive. In addition, in assay [6], the inhibition result was “inactive”.
